Activity calls are given as the source filed them. No cut-off for these calls is given here.
What was measured:
Staphylococcus aureus [1] = assay: Antibacterial activity against Staphylococcus aureus NCIM 2602 at 100 ug/ml by agar cup plate method; settings: read-out: IZ
Delftia acidovorans [2] = assay: Antibacterial activity against Pseudomonas desmolytica NCIM 2028 at 100 ug/ml by agar cup plate method; assay type: functional; settings: for zone of inhibition at 100 µg/mL: read-out: IZ
Method in brief: (§1)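 Agar cup plate assay. Strains were obtained from NCL Pune, India, and test compounds were dissolved in DMF. Values are reported as mean (SEM).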

Aspergillus niger = assay: Antifungal activity against Aspergillus niger NCIM 813 at 100 ug/ml by agar cup plate method; assay type: functional; settings: for zone of inhibition at 100 µg/mL: read-out: IZ
Method in brief: as §1

Escherichia coli [3] = assay: Antibacterial activity against Escherichia coli NCIM 2666 at 100 ug/ml by agar cup plate method; assay type: functional; settings: for zone of inhibition at 100 µg/mL: read-out: IZ
Method in brief: as §1

Bacillus subtilis [4] = assay: Antibacterial activity against Bacillus subtilis NCIM 2613 at 100 ug/ml by agar cup plate method; settings: read-out: IZ
Penicillium roqueforti = assay: Antifungal activity against Penicillium roqueforti NCIM 712 at 100 ug/ml by agar cup plate method; assay type: functional; settings: for zone of inhibition at 100 µg/mL: read-out: IZ
Method in brief: as §1

Bacillus subtilis [5] = assay: microbe, parasite or virus in culture; settings: Staphylococcus aureus, NCIM 2602, read-out: IZ
Escherichia coli [6] = assay: microbe, parasite or virus in culture; settings: NCIM 2666, read-out: IZ
Staphylococcus aureus [7] = assay: microbe, parasite or virus in culture; settings: Bacillus subtilis, NCIM 2613, read-out: IZ
Delftia acidovorans [8] = assay: Antibacterial activity against Pseudomonas desmolytica NCIM 2028 at 50 ug/ml by agar cup plate method; assay type: functional; settings: read-out: IZ
Method in brief: as §1

Row | SMILES | zone of inhibition at 100 µg/mL (Staphylococcus aureus [1]) | zone of inhibition at 100 µg/mL (Delftia acidovorans [2]) | inhibition zone (IZ) (Aspergillus niger) | zone of inhibition at 100 µg/mL (Escherichia coli [3]) | zone of inhibition at 100 µg/mL (Bacillus subtilis [4]) | inhibition zone (IZ) (Penicillium roqueforti) | zone of inhibition at 100 µg/mL (Aspergillus niger) | zone of inhibition at 100 µg/mL (Penicillium roqueforti) | zone of inhibition at 50 µg/mL (Bacillus subtilis [5]) | zone of inhibition at 50 µg/mL (Escherichia coli [6]) | zone of inhibition at 50 µg/mL (Staphylococcus aureus [7]) | zone of inhibition at 50 µg/mL (Delftia acidovorans [8]) | inhibition zone (IZ) (Delftia acidovorans [2]) | inhibition zone (IZ) (Escherichia coli [3])
1 | Cc1cc(=O)oc2cc(/N=C/c3ccc(N(C)C)cc3)ccc12 | 6 mm | 8 mm | inactive | 8 mm | 14 mm | inactive | – | – | – | – | – | – | – | –
2 | Cc1cc(=O)oc2cc(N3C(=O)CSC3c3ccc(Cl)cc3Cl)ccc12 (stereo not given) | 7 mm | 11 mm | – | 15 mm | 10 mm | – | 6 mm | 8 mm | – | – | – | – | – | –
3 | Cc1cc(=O)oc2cc(N3C(=O)CSC3c3ccc(N(C)C)cc3)ccc12 (stereo not given) | 5 mm | 7 mm | inactive | 10 mm | 13 mm | inactive | – | – | – | – | – | – | – | –
4 | Cc1cc(=O)oc2cc(/N=C/c3ccccc3)ccc12 | 11 mm | 10 mm | – | 13 mm | 10 mm | – | 9 mm | 11 mm | – | – | – | – | – | –
5 | Cc1cc(=O)oc2cc(/N=C/c3ccc(Cl)cc3Cl)ccc12 | 5 mm | 13 mm | – | 14 mm | 12 mm | – | 7 mm | 9 mm | – | – | – | – | – | –
6 | O=C(O)c1cn(C2CC2)c2cc(N3CCNCC3)c(F)cc2c1=O [CIPROFLOXACIN] | – | – | – | – | – | – | – | – | 25 mm | 30 mm | 18 mm | 18 mm | – | –
7 | Cc1cc(=O)oc2cc(/N=C/c3ccccc3O)ccc12 | 3 mm | – | – | – | 7 mm | – | 6 mm | 10 mm | – | – | – | – | inactive | inactive
8 | Cc1cc(=O)oc2cc(/N=C/c3ccc(F)cc3)ccc12 | 16 mm | 12 mm | inactive | 14 mm | 17 mm | – | – | 5 mm | – | – | – | – | – | –
9 | Cc1cc(=O)oc2cc(N3C(=O)CSC3c3ccc(O)cc3)ccc12 (stereo not given) | 4 mm | – | – | – | 9 mm | – | 5 mm | 9 mm | – | – | – | – | inactive | inactive
10 | Cc1cc(=O)oc2cc(N3C(=O)CSC3c3ccccc3)ccc12 (stereo not given) | 12 mm | 14 mm | – | 2 mm | 19 mm | – | 8 mm | 13 mm | – | – | – | – | – | –
11 | Cc1cc(=O)oc2cc(/N=C/c3ccc(O)cc3)ccc12 | 4 mm | – | – | – | 10 mm | – | 6 mm | 8 mm | – | – | – | – | inactive | inactive
12 | Cc1ccc(/C=N/c2ccc3c(C)cc(=O)oc3c2)cc1 | 7 mm | 11 mm | – | 10 mm | 9 mm | – | 3 mm | 7 mm | – | – | – | – | – | –
